From ChEMBL document CHEMBL1212869, “Anti-HIV and antiplasmodial activity of original flavonoid derivatives” (Bioorg Med Chem, 2010)
pIC50: −log10 of the molar value.

Experiments:
[1] = test system: Human immunodeficiency virus 1; assay: Antiviral activity against HIV1 3B infected in human MT4 cells assessed as inhibition of virus-induced cytopathic effect after 4 days by MTT assay; assay type: functional, organism-based; conditions: Human immunodeficiency virus 1, 3B, MT4, 96 h
Plasmodium falciparum = assay: Antiplasmodial activity against chloroquine-resistant Plasmodium falciparum W2 infected in human A+ erythrocytes assessed as inhibition of parasite proliferation after 48 hrs; assay type: functional, organism-based; conditions: W2, 48 h
Method in brief: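 W2 parasites were cultured in RPMI 1640 with 25 mM HEPES, 25 mM NaHCO3 and 10% A+ human serum at 2.5% hematocrit, at 37 °C under 10% O2/6% CO2/84% N2. After 48 h exposure without medium change, cells were stained with hydroethidine (0.05 mg/mL in PBS, 20 min, dark, 37 °C). Parasitaemia was read by flow cytometry. IC50 came from three independent experiments.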

[2] = Selectivity index, ratio of IC50 for human THP1 cells to IC50 for chloroquine-resistant Plasmodium falciparum W2; assay type: toxicity, cell-based, THP-1; conditions: read-out: Selectivity Index
THP-1 = assay: Cytotoxicity against human THP1 cells using propidium iodide staining after 72 hrs by flow cytometry; assay type: cell-based; conditions: THP-1, 72 h
[3] = Cytotoxicity against human MT4 cells after 4 days by MTT assay; assay type: cell-based
Method in brief: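 Uninfected MT-4 cells were run in parallel with the antiviral test under the same conditions: 10⁵ cells/mL, serial compound dilutions from DMSO stocks, 4 days at 37 °C. Viability was read by MTT. CC50 is the concentration that lowers viability of uninfected cells by 50%.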

[4] = test system: Human immunodeficiency virus 2; assay: Antiviral activity against HIV2 ROD infected in human MT4 cells assessed as inhibition of virus-induced cytopathic effect after 4 days by MTT assay; assay type: functional, organism-based; conditions: Human immunodeficiency virus 2, ISOLATE ROD, MT4, 96 h
[5] = Selectivity index, ratio of CC50 for human MT4 cells to IC50 for HIV2 ROD; assay type: functional
Method in brief: (§1)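 Selectivity index was calculated as the MT-4 CC50 from uninfected cells divided by the IC50 against HIV-1 IIIB or HIV-2 ROD. Both values came from the 4-day MTT cytopathic-effect assays.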

[6] = Selectivity index, ratio of CC50 for human MT4 cells to IC50 for HIV1 3B; assay type: functional; method in brief: as §1

SMILES	pIC50 [1]	pIC50 (Plasmodium falciparum)	selectivity ratio [2]	pIC50 (THP-1)	CC50 at 96 h [3]	pIC50 [4]	Selectivity Index [5]	Selectivity Index [6]
COc1c(-c2ccc(C(F)(F)F)cc2)oc2ccc(NC(C)=O)cc2c1=O	3.48	4.41	> 3.2	< 3.90	332 µM	3.48		
COc1ccc(-c2oc3ccc(NC(C)=O)cc3c(=O)c2OC)cc1	3.43	4.68	> 2.4	< 4.30	369 µM	3.43		
COc1c(-c2ccccc2F)oc2ccc(NC(C)=O)cc2c1=O	3.74	4.82	> 8.3	< 3.90	180 µM	3.74		
COc1c(-c2cccc(F)c2)oc2ccc(NC(C)=O)cc2c1=O	3.68	4.31	> 2.6	< 3.90	210 µM	3.68		
COc1c(-c2ccc(F)cc2)oc2ccc(NC(C)=O)cc2c1=O	3.50	4.64	> 5.4	< 3.90	317 µM	3.50		
COc1c(-c2cccc(C(F)(F)F)c2)oc2ccc(NC(C)=O)cc2c1=O	3.70	4.72	2.7	4.28	201 µM	3.70		
COc1c(-c2ccccc2)oc2ccc(N)cc2c1=O	3.90	4.70	3.7	4.13	126 µM	3.90		
COc1ccccc1-c1oc2ccc(N)cc2c(=O)c1OC	3.64	5.11	15.1	3.94	229 µM	3.64		
COc1cccc(-c2oc3ccc(N)cc3c(=O)c2OC)c1	3.60	4.89	2.8	4.43	251 µM	3.60		
COc1ccc(-c2oc3ccc(N)cc3c(=O)c2OC)cc1	3.70	< 4.68		4.68	200 µM	4.24	3.4	
COc1c(-c2ccccc2F)oc2ccc(N)cc2c1=O	4.35	4.64	> 5.4	< 3.90	234 µM	3.63		5.2
COc1c(-c2cccc(F)c2)oc2ccc(N)cc2c1=O	3.95	< 4.47		4.47	112 µM	4.22	1.9	
COc1c(-c2ccc(F)cc2)oc2ccc(N)cc2c1=O	3.85	4.48	1.1	4.44	141 µM	3.85		
COc1c(-c2cccc(C(F)(F)F)c2)oc2ccc(N)cc2c1=O	4.30	< 4.48		4.48	73.1 µM	4.24	1.3	1.5
COc1c(-c2ccc(C(F)(F)F)cc2)oc2ccc(N)cc2c1=O	3.54	4.59			290 µM	4.32	6.1	
COc1ccccc1-c1cc(=O)c2cc(N)ccc2o1	4.06	4.30	1.5	4.13	198 µM	3.70		2.3
Nc1ccc2oc(-c3cccc(F)c3)cc(=O)c2c1	4.21	< 4.30		< 3.90	269 µM	4.23	4.6	4.4
O=c1[nH]cnc2c1ncn2[C@H]1CC[C@@H](CO)O1 [DIDANOSINE]					> 529 µM		>195	>98
Cc1ccnc2c1NC(=O)c1cccnc1N2C1CC1 [NEVIRAPINE]	7.52					4.82	46	
Cc1cn([C@H]2C[C@H](N=[N+]=[N-])[C@@H](CO)O2)c(=O)[nH]c1=O [ZIDOVUDINE]	8.30				93.5 µM			>17990
